According to PubChem BioAssay:
Inconclusive results are not listed.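 The calls were made as follows, unless noted: active = RAM network inhibition above 8.4% in each of two replicates, 3 SD over the compound average; inconclusive = above 8.4% inhibition in only one replicate; inactive = 8.4% inhibition or less in each replicate.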

Assays:
[1] = OD615 S. cerevisiae growth inhibition, permissive medium, pilot counter-assay, permissive growth control for S. cerevisiae lifespan shortening project (AID 705;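 active = growth inhibition above 25% in both replicates, a cutoff set 3 SD above the mean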); conditions: OD615, 24 h, at 10 µM, active compounds read high
Method in brief: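 Test system: Saccharomyces cerevisiae strain carrying genetically modified DeaD replicative-lifespan system; buffer or medium: SC raffinose/galactose permissive medium; dosing: one dose 10 µM, DMSO 0.25% final; times: 24 h exposure, 30 °C; measured by: OD at 615 nm; read-out basis: growth inhibition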

[2] = Restrictive medium S. cerevisiae growth inhibition, OD615, pilot screen of yeast lifespan reduction project, restrictive growth control (AID 706;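 active = growth inhibition above a set limit, 3 SD over mean compound inhibition, in both replicates, cut at about 43% in these data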;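 also: modified DeaD lifespan yeast strain shifted to restrictive glucose medium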); conditions: OD615, 48 h, at 10 µM, active compounds read high
Method in brief: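 material = engineered S. cerevisiae DeaD strain | buffer or medium = glucose-based CSMM-D restrictive medium | dosing = one concentration, 10 µM final, 0.25% DMSO | schedule = 4 h pre-growth plus 48 h compound exposure, 30 °C | detection = OD615 absorbance reading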

[3] = viability gain of MRP-1-high H69AR cells under doxorubicin, pilot screen, MRP-1 activator project, CellTiter-Glo, duplicate (AID 807;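 active = viability increase at or above a cutoff of the median across tested compounds plus 3 SD, cut at about 8.5% in these data, passing the limit was not always enough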;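 also: compound pretreatment 18-22 h then 72 h combined with doxorubicin; 0% = doxorubicin alone and 100% = vehicle without doxorubicin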); conditions: H69AR viability with doxorubicin, CellTiter-Glo luminescence; at 10 µM; active compounds read high
[4] = growth suppression of beta-catenin knockout HCT116, pilot screen, human colon tumor cells (AID 823;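 active = cell viability at or below a set limit in both duplicate runs, the limit being the all-compound median minus 4 SD, cut at about 23% in these data, passing the limit was not always enough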;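 also: 0% = wells killed by 20 µM Hyamine and 100% = untreated DMSO cell wells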); conditions: CellTiter-Glo, 60 h, at 10 µM, active compounds read low
[5] = growth suppression of PTEN-deleted HCT116, pilot screen, cell-based, HCT116 clonal line, CellTiter-Glo (AID 824;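 active = viability at or below 27.92% in each of two runs, the all-compound median minus 4 SD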;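 also: 0% = 20 µM Hyamine control and 100% = vehicle cell control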); conditions: 60 h, at 10 µM, active compounds read low
[6] = inhibitors of the yeast RAM network, pilot screen, dse1pr::URA3 reporter, 5-FOA selection (AID 869;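 active = inhibition over a set limit, the all-compound mean plus 3 SD, in both replicate runs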;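 also: 0% = DMSO wells with no growth and 100% = 10 µM 1-NA-PP1 with full growth; RAM network block rescues cells from 5-FOA so hits raise OD615 growth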); conditions: S. cerevisiae dse1pr::URA3 5-FOA growth, OD615, 2 d; at 10 µM; active compounds read high; strain carries analog-sensitive mutant Cbk1 kinase
[7] = RAM signaling pathway blockade in yeast – S. cerevisiae, Pdr1DBD-CYC8 efflux-inhibited sensitized strain, primary screen (AID 1298);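 also: 0% = DMSO untreated cells without growth and 100% = 10 µM 1-NA-PP1 full growth; higher means more yeast growth rescued from 5-FOA killing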; conditions: S. cerevisiae cbk1-as DSE1-URA3 strain, 5-FOA growth OD615, 2 d; at 50 µM; active compounds read high

O=C(CSc1ccc2c(c1)OCCO2)NC(=O)NC1CCCC1
inactive: growth inhibition [1] -2.04% | growth inhibition [2] 2.58% | viability increase [3] -1.38% | viability [4] 87.7% | viability [5] 91.3% | inhibition [6] 0.535% | RAM network inhibition [7] -1.28%

COCCn1c(SCC(=O)Nc2ccccc2)nc2c1c(=O)[nH]c(=O)n2C
inactive: growth inhibition [1] 1.17% | growth inhibition [2] -4.34% | viability increase [3] 1.21% | viability [4] 102% | viability [5] 95.5% | inhibition [6] 1.67% | RAM network inhibition [7] 1.25%

Cn1c(SCC(=O)Nc2cc(=O)n(C)c(=O)n2C)nnc1C12CC3CC(CC(C3)C1)C2
inactive: growth inhibition [1] 2.36% | growth inhibition [2] 12.8% | viability increase [3] -4.43% | viability [4] 88.8% | viability [5] 92.7% | inhibition [6] 2.03% | RAM network inhibition [7] 3.38%

COc1cccc(N(CC(=O)Nc2cccc(C(C)=O)c2)S(C)(=O)=O)c1
inactive: growth inhibition [1] -9.21% | growth inhibition [2] -2.52% | viability increase [3] -0.61% | viability [4] 101% | viability [5] 93.7% | inhibition [6] 1.08% | RAM network inhibition [7] 5.87%

Cc1ccc2oc(=O)c3cnn(CC(=O)N4CCN(c5ccccn5)CC4)c3c2c1
inactive: growth inhibition [1] -7.07% | growth inhibition [2] -17.7% | viability increase [3] -1.28% | viability [4] 91.8% | viability [5] 87.6% | inhibition [6] 1.41% | RAM network inhibition [7] -0.31%

COC(=O)c1c(NC(=O)CCN2CCOCC2)sc2c1CCCC2
inactive: growth inhibition [1] -1.47% | growth inhibition [2] -2.81% | viability increase [3] -6.91% | viability [4] 88.4% | viability [5] 89.7% | inhibition [6] 0.935% | RAM network inhibition [7] 4.32%

Cc1cc(N2CCOCC2)nc(NCc2ccccc2)n1
inactive: growth inhibition [1] 3.04% | growth inhibition [2] -5.48% | viability increase [3] -3.86% | viability [4] 72% | viability [5] 64.8% | inhibition [6] 1.17% | RAM network inhibition [7] 4.85%

CCOC(=O)N1CCN(c2c(NCc3ccccn3)c(=O)c2=O)CC1
inactive: growth inhibition [1] 8.16% | growth inhibition [2] 18.2% | viability increase [3] -1.44% | viability [4] 103% | viability [5] 96% | inhibition [6] 1.28% | RAM network inhibition [7] 1.45%

COc1cc(C2N(c3ccccc3)CCN2c2ccccc2)ccc1OC(C)=O
inactive: growth inhibition [1] -18.8% | growth inhibition [2] -13.6% | viability increase [3] 0.59% | viability [4] 96.3% | viability [5] 94.5% | inhibition [6] 0.44% | RAM network inhibition [7] 2.35%

CC12CCC(C(=O)NCc3ccco3)(OC1=O)C2(C)C (stereo not drawn)
inactive: growth inhibition [1] -9.57% | growth inhibition [2] -9.65% | viability increase [3] -2.96% | viability [4] 98.3% | viability [5] 93.2% | inhibition [6] 1.42% | RAM network inhibition [7] -0.27%

O=C(Cn1cnc2c(cnn2-c2ccc(Cl)cc2)c1=O)NC1CCCCC1
inactive: growth inhibition [1] -1.74% | growth inhibition [2] 6.22% | viability increase [3] -3.89% | viability [4] 91.3% | viability [5] 91.7% | inhibition [6] 3.79% | RAM network inhibition [7] 2.4%

CC1=C(C#N)C(c2cccnc2)C2=C(CC(C)(C)CC2=O)N1 (stereo not drawn)
inactive: growth inhibition [1] 1.49% | growth inhibition [2] -0.735% | viability increase [3] -2.91% | viability [4] 94.2% | viability [5] 99.6% | inhibition [6] 1.09% | RAM network inhibition [7] 3.92%

Cc1ccc(-c2csc(N3CCC(C(N)=O)(N4CCCCC4)CC3)n2)cc1
inactive: growth inhibition [1] 6.21% | growth inhibition [2] -8.75% | viability increase [3] -1.76% | viability [4] 75.5% | viability [5] 75% | inhibition [6] -0.445% | RAM network inhibition [7] 2.58%

CCC(=O)c1ccc(OCC(=O)Nc2nn3cnnc3s2)cc1
inactive: growth inhibition [1] -2.54% | growth inhibition [2] 8.22% | viability increase [3] 1% | viability [4] 104% | viability [5] 102% | inhibition [6] 1.27% | RAM network inhibition [7] 6.32%

Cc1ccn2cc(CCNC(=O)c3ccc(Br)o3)nc2c1
inactive: growth inhibition [1] -10.6% | growth inhibition [2] -12.7% | viability increase [3] -0.26% | viability [4] 93.8% | viability [5] 95.4% | inhibition [6] 3.01% | RAM network inhibition [7] 4.83%

CCOC(=O)c1cc(-c2ccc(F)cc2)n(CC(=O)Nc2nccs2)c1C
inactive: growth inhibition [1] -11.3% | growth inhibition [2] 1.7% | viability increase [3] -5.35% | viability [4] 59% | viability [5] 62.6% | inhibition [6] 1.99% | RAM network inhibition [7] 4.55%

COc1ccc(-c2nn(-c3ccccc3)cc2C(=O)O)cc1
inactive: growth inhibition [1] -8.52% | growth inhibition [2] 1.15% | viability increase [3] -3.69% | viability [4] 105% | viability [5] 97% | inhibition [6] 3.71% | RAM network inhibition [7] 11.1%

CCOC(=O)N1CCN(C(c2ccc(C)cc2)c2sc3nc(C)nn3c2O)CC1 (stereo not drawn)
inactive: growth inhibition [1] 2.26% | growth inhibition [2] 4.33% | viability increase [3] -0.59% | viability [4] 108% | viability [5] 102% | inhibition [6] 0.185% | RAM network inhibition [7] 0.28%

COc1cccc(-c2nc(CS(=O)CC(=O)NCc3ccccc3Cl)c(C)o2)c1 (stereo not drawn)
inactive: growth inhibition [1] -0.545% | growth inhibition [2] 5.44% | viability increase [3] -3.78% | viability [4] 92.4% | viability [5] 91.9% | inhibition [6] 0.79% | RAM network inhibition [7] 10%

O=C(NCC1CCCO1)c1ccc2c(c1)OCO2 (stereo not drawn)
inactive: growth inhibition [1] -3.01% | growth inhibition [2] 6% | viability increase [3] 0.18% | viability [4] 98.4% | viability [5] 94.3% | inhibition [6] 0.385% | RAM network inhibition [7] 3.13%

Cc1ccc(OCC(=O)O)c(-n2nc3ccccc3n2)c1
inactive: growth inhibition [1] -10.3% | growth inhibition [2] 0.43% | viability increase [3] 0.43% | viability [4] 89.9% | viability [5] 102% | inhibition [6] 2.7% | RAM network inhibition [7] 2.69%

CCOC(=O)C1=C(C)NC(=O)CC1c1cc2c(cc1Br)OCO2 (stereo not drawn)
inactive: growth inhibition [1] 1.83% | growth inhibition [2] -5.8% | viability increase [3] -4.4% | viability [4] 96.6% | viability [5] 90.6% | inhibition [6] 1.44% | RAM network inhibition [7] 6.81%

NC(=O)C1(N2CCCCC2)CCN(C(=O)c2cccs2)CC1
inactive: growth inhibition [1] -8.17% | growth inhibition [2] -16.6% | viability increase [3] 0.57% | viability [4] 105% | viability [5] 92.3% | inhibition [6] 0.955% | RAM network inhibition [7] 1.19%

CCOC(=O)c1ccc(N2C(=O)c3n[nH]c(C)c3C2c2ccccn2)cc1 (stereo not drawn)
inactive: growth inhibition [1] 0.375% | growth inhibition [2] 3.62% | viability increase [3] 0.57% | viability [4] 108% | viability [5] 114% | inhibition [6] 0.195% | RAM network inhibition [7] 3.09%
